Experimental data as given in ChEMBL document CHEMBL4261499, “Chiral disubstituted piperidinyl ureas: a class of dual diacylglycerol lipase-α and ABHD6 inhibitors” (Medchemcomm, 2017).
The source made the active and inactive calls. The rule behind the calls is not given here.

biological target: 1-acylglycerol-3-phosphate O-acyltransferase ABHD5 (Mus musculus) (UniProt Q9DBL9); experiment: Inhibition of MB064 labelling of ABHD5 in mouse brain homogenates at 10 uM pretreated for 30 mins followed by MB064 addition and measured after 20 mins by activity based protein profiling assay; assay type: tissue-based
Sequence (Q9DBL9 whole entry, looked up): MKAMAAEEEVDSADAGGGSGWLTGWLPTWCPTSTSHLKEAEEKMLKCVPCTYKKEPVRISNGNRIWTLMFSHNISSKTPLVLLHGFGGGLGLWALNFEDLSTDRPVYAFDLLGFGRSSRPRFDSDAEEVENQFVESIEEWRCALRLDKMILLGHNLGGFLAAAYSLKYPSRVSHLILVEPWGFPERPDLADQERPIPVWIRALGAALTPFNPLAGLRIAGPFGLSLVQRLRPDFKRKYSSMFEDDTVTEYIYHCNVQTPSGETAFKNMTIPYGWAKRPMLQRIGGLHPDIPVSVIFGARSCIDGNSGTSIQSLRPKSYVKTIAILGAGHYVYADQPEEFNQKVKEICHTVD
Method in brief: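 Mouse brain membrane proteome preincubated 30 min with inhibitor (10 μM), then labelled with MB064 probe (0.25 μM, 20 min). Readout by gel-based competitive ABPP. Band intensities corrected for protein loading per lane from Coomassie staining. Means ± SEM, n = 3.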

inhibition, active:
O=C(N1C[C@@H](O)C=C[C@@H]1COCc1ccccc1)n1cc(-c2ccc(-c3ccccc3)cc2)nn1
O=C(N1CCC=C[C@@H]1COCc1ccccc1)n1cc(-c2ccc([N+](=O)[O-])cc2)nn1
O=C(N1CCC=C[C@@H]1COCc1ccccc1)n1cc(-c2ccccc2)nn1
